# Compound activity (PubChem BioAssay)
# A selection: hits, their analogues and other compounds. The true share with any hit is near 1.9%.
# DENV2 CPE rescue = protects cells from dengue virus 2 cytopathic effect; DENV2-infected cells, cytopathic effect rescue, plate reader; CPE inhibition, % at 9.99 µM; 350,000 tested, 1.7% active; in the data active means CPE inhibition above about 20%, passing the limit was not always enough; inconclusive means no clear call, values can overlap the other calls; tested in BHK-21 cells;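 further: 0% = median of neutral control wells and 100% = median of positive control wells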
# PGC1a acetyl inh = lowers PGC1a acetylation signal in U2OS cells; inhibition, % at 15.6 µM; AlphaScreen anti-acetyl-lysine; with virally co-expressed GCN5 acetyltransferase; 350,000 tested, 0.17% active; AID 651687;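 active means every replicate shows inhibition of at least 40%; inconclusive means mean inhibition at least 40% but some replicate below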;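 further: 0% = neutral control wells and 100% = positive control wells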
# FN deposit inh = fibronectin deposition inhibition | AH1F fibroblasts, Alexa488-fibronectin deposition fluorescence, overnight | inhibition, % at 12.6 µM | 350,000 tested, 0.086% active;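 active means mean inhibition across replicates of 30% or more, regardless of how many single replicates reach that level; inconclusive means mean under 30% yet at least half of replicates reach 30%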;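 further: positive control wells lacked labelled fibronectin entirely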
#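 Test system: AH1F fibroblast monolayer depositing Alexa488-labelled fibronectin into matrix. Input: 10000 cells per well. Technique: fluorescence, ex 485 nm, em 525 nm. Buffer or medium: DMEM plus 2% serum, read in PBS. Timing: 1 h cell adhesion before compound, then overnight fibronectin incubation. Compound: single dose, pinned. Read-out basis: inhibition from reduced deposited-fibronectin fluorescence.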
# F508del corr = CFTR F508del correction in bronchial cells | CFBE cells, YFP halide quenching; stimulated with forskolin plus potentiator P3; % fluorescence drop versus neutral controls | activity (quench increase), % at 7.58 µM | 350,000 tested, 0.36% active | AID 720511;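 active means mean added fluorescence quench of at least 8% versus neutral control, with both replicates also reaching 8%; inconclusive means only one of the mean or replicate conditions met; inactive means mean below 8% and not both replicates reaching 8%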;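 further: cells transiently co-express mutant CFTR-F508del with the halide-sensitive YFP; corrector assay measuring rescue of mutant channel to the surface after 24 h compound exposure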
# XiGFP reactiv = reactivates the inactive X chromosome in mouse fibroblasts. XiGFP mouse fibroblasts, % GFP-positive cells imaging, 3 d; cells co-treated with 5-aza-dC sensitizer; scaled so ellipticine positive control = 100%. activation, % at 7.58 µM. 360,000 tested, 0.055% active. AID 743238;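 active means mean normalized replicate activation at least 10% and every replicate at or above 10%; inconclusive means only one of the two criteria met; inactive means mean below 10% and not all replicates reach 10%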;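 further: 0% = median of on-plate neutral control wells and 100% = ellipticine 6 µM median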
#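 Material: XiGFP fibroblasts, SV40-immortalized; Buffer or medium: DMEM containing 5-aza-dC; Compound dosing: single point; Times: 3 days compound exposure.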
# Cneo AK release = causes C. neoformans cell lysis; adenylate kinase release luminescence, 4 h; normalised: neutral wells 0, clomiphene wells 100; lysis activity, % at 15 µM; 360,000 tested, 0.2% active;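 active means mean lysis activity across replicates of at least 80%, whatever share of replicates individually reach that level; inactive means mean lysis activity below 80%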
#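 Material: C. neoformans cells; Schedule: 4 h static compound exposure, 37 °C, read 1 h post-reagent; Measured by: adenylate kinase release luminescence; Read-out: signal increase indicating cell lysis; Controls: Clomiphene as positive lysis control.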
# Numbers without * were called inactive; u = inconclusive; x = not tested or not shown; ! = not active in a repeat.
SMILES,DENV2 CPE rescue,PGC1a acetyl inh,FN deposit inh,F508del corr,XiGFP reactiv,Cneo AK release
C[C@@H]1CN([C@H](C)CO)C(=O)c2cccc(NC(=O)C3CCOCC3)c2O[C@@H]1CN(C)Cc1ccc(C(=O)Nc2ccccc2N)cc1,46.6*,13.5,x,0.9,-0.9,1.5
O=C(Nc1ccc2c(c1)[C@H]1C[C@@H](CC(=O)N3CCOCC3)O[C@H](CO)[C@H]1O2)c1ccc2c(c1)OCO2,-8.6,1.8,-2.7,-0.7,0.0,-24.2
COc1cccc(-c2cccc(-c3nc(C(=O)N(C)C)cc4c3[C@H](CCO)N([S@@](=O)C(C)(C)C)C4)c2)c1,5.9,1.8,-15.9,0.6,0.0,-11.1
CN1C(=O)[C@H]2[C@@H](/C=C/c3ccccc3)N3C(=O)CN(CCO)C(=O)[C@@]3(Cc3ccccc3)[C@H]2C1=O,9.2,0.1,-7.1,-3.9,0.4,-0.9
COc1ccccc1CN1[C@@H](CC(C)=O)c2cc(C(F)(F)F)ccc2S1(=O)=O,71.3*,8.2,-2.7,0.4,-0.4,-0.2
Cc1noc(C)c1NC(=O)Nc1ccc2c(c1)C(=O)N([C@@H](C)CO)C[C@@H](C)[C@H](CN(C)Cc1ccc(-c3ccccc3)cc1)O2,5.6,0.7,x,-1.5,-0.9,0.7
CC(C)CC#Cc1ccc2c(c1)O[C@@H](CN(C)Cc1cncnc1)[C@H](C)CN([C@@H](C)CO)S2(=O)=O,23.9*,13.7,x,-0.3,-0.6,-5.9
C[C@@H]1CN([C@H](C)CO)C(=O)c2cc(NC(=O)Nc3ccccc3)ccc2O[C@@H](C)CCCCO[C@H]1CN(C)S(=O)(=O)c1cccs1,-10.5,-12.4,3.7,-0.3,0.0,-4.9
Cc1ccc(-c2ccc([C@H]3[C@@H](CO)N4CCCCN(C)C[C@H]34)cc2)cc1,27.0*,-9.0,x,-2.2,0.1,45.9
COc1ccc(-c2nc3ccncc3[nH]2)cc1OC,x,-0.8,30.1*,x,x,-0.5
COc1cccc(-c2ccc([C@@H]3[C@H](CO)N4CCCCN(S(=O)(=O)c5cn(C)cn5)C[C@@H]34)cc2)c1,26.7*,x,x,-3.4,0.1,-0.2
O=C(Nc1cccc(Cl)c1)N1C[C@@H]2[C@H](c3ccccc31)[C@H](CO)N2C(=O)c1cccnc1,x,-1.9,x,1.6,0.0,-9.2
O=C(CSC(=S)N1CCOCC1)Nc1ncc2c(n1)CC(c1ccco1)CC2=O (configuration not stated),30.0*,x,3.8,1.2,0.0,x
OCC1OC(Oc2c(Br)cc(Br)cc2Br)C(O)C(O)C1O (configuration not stated),-4.8,62.8*,-10.1,6.9,0.2,-0.4
CCN1CCN(CCC(=O)Nc2ccc(Br)c(C)c2)CC1,23.4*,12.1,-4.9,-3.0,0.0,0.7
COc1ccc(CNC(=O)C(c2ccncc2)N(C(=O)Cc2cccs2)c2ccccc2)cc1 (configuration not stated),15.2,x,0.5,x,0.0,x
C[C@@H]1CN([C@H](C)CO)S(=O)(=O)c2ccc(-c3cccc(C(=O)N(C)C)c3)cc2O[C@H]1CN(C)C(=O)Nc1ccc(F)cc1,27.1*!,11.6,4.4,5.2,0.3,0.1
COc1ccc(CN2[C@@H](CC(=O)O)c3cc(C(F)(F)F)ccc3S2(=O)=O)cc1,-5.4,x,0.2,-1.4,0.0,-3.7
CO[C@H]1CN(C)C(=O)c2cc(NC(=O)Nc3ccccc3Cl)ccc2OC[C@@H](C)NC[C@H]1C,20.4*,3.4,-4.9,0.8,0.3,0.9
COCCNC(=O)C1CCCN(C(=O)c2cc(-c3cccs3)oc2C)CC1 (configuration not stated),2.1,6.1,4.9,13.3*,0.0,-2.7
Cc1ccc(S(=O)(=O)N(C)C[C@@H]2Oc3ccc(NS(=O)(=O)c4ccc(Cl)cc4)cc3CC(=O)N([C@H](C)CO)C[C@H]2C)cc1,u,16.2,x,-3.2,-0.1,2.2
CCOc1ccc(NC(=O)CN(C)C(=O)c2ccccc2OCc2c(C)noc2C)cc1OCC,24.6*,x,-1.7,-1.5,0.3,x
C[C@@H]1CN([C@H](C)CO)C(=O)c2cccc(N(C)C)c2O[C@H]1CN(C)Cc1ccncc1,20.2*,8.6,-5.2,0.6,0.0,0.2
CCN1CCc2c(sc(NC(=O)c3ccc4ccccc4c3)c2C(N)=O)C1,-0.6,x,4.6,2.0,38.1*,-7.4
C[C@@H]1CN(C)C(=O)Cc2ccccc2O[C@H]1CN(C)C,x,x,3.8,x,0.3,x
SMILES,DENV2 CPE rescue,PGC1a acetyl inh,FN deposit inh,F508del corr,XiGFP reactiv,Cneo AK release
COc1ccc(C#Cc2ccc([C@H]3[C@@H](CO)N4CCCCN(C(=O)Nc5ccccc5)C[C@@H]34)cc2)cc1,70.8*,0.7,x,0.8,0.0,52.2
Cc1ccc(-c2ccc([C@H]3[C@H]4CN(C)CCCCN4[C@H]3CO)cc2)cc1,4.9,1.9,x,3.4,0.1,49.5
Cc1cccc(S(=O)(=O)N2C[C@H](O)COC[C@@H]3O[C@@H](CC(=O)NCc4ccc5c(c4)OCO5)CC[C@H]32)c1,-7.9,-6.9,-10.0,-0.7,0.0,3.7
CC(C)NC(=O)N(C)C[C@H]1Oc2ncc(C#CC3(O)CCCC3)cc2C(=O)N([C@@H](C)CO)C[C@@H]1C,31.8*,1.5,-2.0,1.3,0.0,-5.9
CCCCCOc1ccc(NC(=O)c2cc(SC)ccc2Cl)cc1,x,0.4,3.5,x,0.0,3.3
COc1ccccc1C(=O)N1C[C@H]2[C@@H](c3ccccc31)[C@@H](CO)N2C(=O)Nc1ccccc1,-6.0,-11.3,x,2.0,0.1,0.1
Cc1cccc(-c2ccc([C@@H]3[C@H](CO)N4CCCCN(S(=O)(=O)c5cccc(C)c5)C[C@@H]34)cc2)c1,23.3*,-11.7,x,-2.1,0.5,5.5
COc1ccc(S(=O)(=O)N(C)C[C@@H]2Oc3ccc(NC(=O)Nc4ccccc4)cc3C(=O)N([C@@H](C)CO)C[C@H]2C)cc1,35.4*,0.1,x,-1.8,0.1,-4.1
CC(C)C[C@H]1CN([C@@H](Cc2ccc(O)cc2)CN2CCC[C@H]2CN2C(=O)C(=O)NC[C@@H]2Cc2ccccc2)C(=O)C(=O)N1CC1CCCCC1,1.4,x,-5.3,8.4*,0.0,x
CCCCC(CC)C(=O)Nc1cc(C(=O)NCc2ccc(C)cc2)ccc1N1CCC2(CC1)CC(c1ccccc1)=NO2 (configuration not stated),3.0,x,-7.2,-0.7,0.7,-1.7
C[C@@H]1CCCCO[C@@H](CN(C)C(=O)c2ccncc2)[C@H](C)CN([C@H](C)CO)C(=O)c2cc(NC(=O)NC3CCCCC3)ccc2O1,5.5,-16.6,x,-1.3,-0.2,-1.6
C/C=C/c1ccc2c(c1)O[C@H](CN(C)C(=O)Cc1cccnc1)[C@H](C)CN([C@H](C)CO)S2(=O)=O,-3.7,14.2,x,1.5,-0.3,8.2
Cc1noc(C)c1NC(=O)N(C)C[C@H]1Oc2c(NC(=O)c3ccc(-c4nccs4)cc3)cccc2C(=O)N([C@H](C)CO)C[C@H]1C,8.6,-0.5,3.1,-0.7,-0.8,-3.8
